Assay results taken from article PMC6482285 (Chembiochem : a European journal of chemical biology, 2014).
Values joined by “and” are separate entries in the source; they are usually repeats but may differ in a detail not shown here. Identical values can stand only once.

Columns and labels:
Format in all cases: biochemical
eEF-2K [1] = biological target: T1, eEF-2K (Homo sapiens, UniProt O00418); assay: ADP binding to eEF-2K
eEF-2K [2] = biological target: T1, eEF-2K; assay: eEF-2K kinase assay, dose response; conditions: 100 μM ATP
eEF-2K Y236F = eEF-2K Y236F (Homo sapiens, UniProt O00418, Y236F); assay: kinase dose response and recovery assays with the Y236F mutant
eEF-2K C146A = eEF-2K C146A (Homo sapiens, UniProt O00418, C146A); assay: kinase dose response and recovery assays with the C146A mutant
eEF-2K [3] = biological target: T1, eEF-2K; assay: recovery experiments after 50-fold dilution, loss of E•I*
eEF-2K [4] = biological target: T1, eEF-2K; assay: time dependent inhibition
Summary of the method: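 eEF-2K (100 nM) incubated with test compound (0–500 μM) for 0–120 min in 25 mM HEPES pH 7.5, BSA, DTT, 5% DMSO. ADP protection used 0/250 μM compound ± 4 mM ADP; glutathione used 2.5 mM for 1 h. Diluted 50-fold into 30 °C assay buffer (150 μM CaCl2, 1 μM calmodulin, 50 μM peptide), started with 100 μM [γ-32P]ATP, read by P81 counting. E•I* formation fitted exponentially or globally for Kd, k2.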

eEF-2K C146S = eEF-2K C146S (Homo sapiens, UniProt O00418, C146S); assay: kinase dose response and recovery assays with the C146S mutant
[5] = 1 mM, 1 hour incubation, rapidly diluted

## Nc1ncnc2c1ncn2[C@@H]1O[C@H](COP(=O)(O)OP(=O)(O)O)[C@@H](O)[C@H]1O [ADP]
eEF-2K [1]
  Ki: ~1000 µM

## N#CC1=C(N)SC(N)=C(C#N)C1c1ccccc1F [DFTD, 2,6-diamino-4-(2-fluorophenyl)-4H-thiopyran-3,5-dicarbonitrile]
eEF-2K [2]; apparent IC50, 10 minute incubation
  IC50: 110 µM
eEF-2K Y236F
  IC50: 105 µM
eEF-2K Y236F; [5]
  recovery of enzyme activity after dilution: slow recovery of activity
eEF-2K C146A
  IC50: 890 µM
  time-dependence of inhibition: no time-dependence
eEF-2K C146A; [5]
  recovery of enzyme activity after dilution: maximal activity was attained immediately
eEF-2K [3]; 250 μM, 1 hour incubation, 50-fold dilution, first order fit
  k-2 (disappearance of E•I*): 0.0006 s⁻¹
eEF-2K [3]; wild type, 1 mM, 1 hour incubation, rapidly diluted
  recovery of enzyme activity after dilution: slow recovery of activity
eEF-2K [4]
  Kd: 140 µM
eEF-2K [4]; DFTD 250 μM in the absence of ADP
  kobs for the formation of the E•I* complex: 0.0015 ± 0.0003 s⁻¹
eEF-2K [4]; DFTD 250 μM in the presence of ADP (4 mM)
  kobs for the formation of the E•I* complex: 0.0002 ± 0.00003 s⁻¹
eEF-2K [4]; DFTD 250 μM pre-incubated with 2.5 mM glutathione for 1 hour
  effect of glutathione on the inactivation or the reversibility rate: no significant effect
eEF-2K [4]; at saturation
  enzyme covalently bound at saturation: approximately 75%
eEF-2K [4]; global fit of Figures 2B and 2C
  slow equilibrium on the enzyme (=k2/k-2): 2.8
eEF-2K [4]; global fit of time-dependent and recovery experiments, KinTek Global Explorer
  k2 (inactivation step): 0.0017 s⁻¹
eEF-2K C146S
  IC50: 655 µM
  time-dependence of inhibition: no time-dependence
eEF-2K C146S; [5]
  recovery of enzyme activity after dilution: maximal activity was attained immediately

## COc1cccc(C2C(C#N)C(=O)NC(=O)C2C#N)c1 (stereo not shown) [MDP, 4-(3-methoxyphenyl)-2,6-dioxo-3,5-piperidinedicarbonitrile]
eEF-2K [2]; 60 minutes preincubation
  h (hill coefficient): 0.93 ± 0.01
eEF-2K [3]; MDP 500 μM, 60 min, diluted 50-fold
  kobs for the loss of the E•I* complex (recovery of activity): 0.00056 s⁻¹ and 0.00056 ± 0.00003 s⁻¹
eEF-2K [4]; MDP 500 μM
  kobs for the formation of E•I* complex: 0.0031 ± 0.0002 s⁻¹
